Measurements reported in ChEMBL document CHEMBL1137756, “Induction of apoptosis promoted by Bang52; a small molecule that downregulates Bcl-x(L)” (2009).
The source made the active and inactive calls. No cut-off for these calls is given here.

Tests used:
WTK1 [1] = experiment: Induction of p53 transcriptional activity in human WTK1 cells expressing p53 M237I mutant assessed as p21-Cip1/Waf1 expression at 25 uM after 8 hrs by Western blot analysis; type: functional, cell-based
In short: (§1)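 TK6 and WTK1 cells (NH32 also run) treated 8 h at 25 μM, vehicle or doxorubicin 0.1 μM. Extracts immunoblotted for p53, phospho-p53 (Ser15), p21cip1/Waf1 and β-actin.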

WTK1 [2] = experiment: Induction of apoptosis in human WTK1 cells expressing p53 M237I mutant assessed as increase in cleaved caspase 3 level at 25 uM after 8 hrs by Western blot analysis; type: functional, cell-based
In short: (§2)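 TK6, NH32 and WTK1 cells treated 8 h with 25 μM or vehicle; doxorubicin 0.1 μM as comparator. Protein extracts analysed by Western blot probed for cleaved PARP, caspase-3 and β-actin.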

[3] = Cell cycle arrest in human TK6 cells expressing wild type p53 assessed as accumulation at sub-G0/G1 phase at 25 uM after 72 hrs by flow cytometry; type: functional, cell-based
In short: (§3)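 B lymphoblast lines TK6 (wild-type p53), NH32 (p53−/−) and WTK1 (mutant p53) exposed 72 h to 25 μM against vehicle; doxorubicin 0.1 μM as p53-dependent control. Washed twice in ice-cold PBS, held 1.5 h at 4°C in the dark in hypotonic fluorochrome solution (50 μg/ml propidium iodide, 25 μg/ml RNase, 0.1% citrate, 0.1% Triton X-100). Sub-G0/G1 apoptotic percentage from 10,000 events per flow histogram.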

NH32 [4] = experiment: Induction of apoptosis in p53 deficient human NH32 cells assessed as increase in cleaved caspase 3 level at 25 uM after 8 hrs by Western blot analysis; type: functional, cell-based; in short: as §2
TK6 [5] = experiment: Induction of p53 phosphorylation at Ser15 in human TK6 cells expressing wild type p53 at 25 uM after 8 hrs by Western blot analysis; type: functional, cell-based; in short: as §1
TK6 [6] = experiment: Induction of apoptosis in human TK6 cells expressing wild type p53 assessed as reduction of Bcl-Xl level at 25 uM after 8 hrs by Western blot analysis; type: functional, cell-based
In short: (§4)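 TK6, NH32 and WTK1 cells exposed 8 h to 25 μM, vehicle, or doxorubicin 0.1 μM. Protein extracted and Bcl-xL level assessed by Western blot.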

TK6 [7] = experiment: Induction of apoptosis in human TK6 cells expressing wild type p53 assessed as increase in cleaved caspase 3 level at 25 uM after 8 hrs by Western blot analysis; type: functional, cell-based; in short: as §2
TK6 [8] = experiment: Induction of apoptosis in human TK6 cells expressing wild type p53 assessed as necrotic cell population at 25 uM after 8 hrs using annexin-V and 7-ADD staining by flow cytometry; type: functional
In short: (§5)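 TK6 cells given 25 μM or vehicle for 8 h, washed twice in ice-cold PBS, stained with Annexin-V-PE plus 7-ADD. Flow cytometry assigned quadrant populations as percent of total cells. Histograms representative of three independent experiments.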

[9] = Cell cycle arrest in p53 deficient human NH32 cells assessed as accumulation at sub-G0/G1 phase at 25 uM after 72 hrs by flow cytometry; type: functional, cell-based; in short: as §3
TK6 [10] = experiment: Induction of apoptosis in human TK6 cells expressing wild type p53 assessed as decrease in pro-caspase 3 level at 25 uM after 8 hrs by Western blot analysis; type: functional, cell-based; in short: as §2
NH32 [11] = experiment: Induction of apoptosis in p53 deficient human NH32 cells assessed as reduction of Bcl-Xl level at 25 uM after 8 hrs by Western blot analysis; type: functional, cell-based; in short: as §4
NH32 [12] = experiment: Induction of apoptosis in p53 deficient human NH32 cells assessed as increase in PARP cleavage at 25 uM after 8 hrs by Western blot analysis; type: functional, cell-based; in short: as §2
WTK1 [13] = experiment: Induction of p53 phosphorylation at Ser15 in human WTK1 cells expressing p53 M237I mutant at 25 uM after 8 hrs by Western blot analysis; type: functional, cell-based; in short: as §1
WTK1 [14] = experiment: Induction of apoptosis in human WTK1 cells expressing p53 M237I mutant assessed as increase in PARP cleavage at 25 uM after 8 hrs by Western blot analysis; type: functional, cell-based; in short: as §2
TK6 [15] = experiment: Induction of p53 transcriptional activity in human TK6 cells expressing wild type p53 assessed as p21-Cip1/Waf1 expression at 25 uM after 8 hrs by Western blot analysis; type: functional, cell-based; in short: as §1
WTK1 [16] = experiment: Induction of apoptosis in human WTK1 cells expressing p53 M237I mutant assessed as decrease in pro-caspase 3 level at 25 uM after 8 hrs by Western blot analysis; type: functional, cell-based; in short: as §2
TK6 [17] = experiment: Induction of apoptosis in human TK6 cells expressing wild type p53 assessed as live cell population at 25 uM after 8 hrs using annexin-V and 7-ADD staining by flow cytometry; type: functional; in short: as §5
TK6 [18] = experiment: Induction of apoptosis in human TK6 cells expressing wild type p53 assessed as depolarization of inner mitochondrial membrane potential at 25 uM after 8 hrs by flow cytometry relative to CCCP; type: functional, cell-based
In short: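 TK6 cells exposed 8 h to 25 μM, vehicle, or CCCP 100 μM as depolarisation control. Cells washed in ice-cold PBS and resuspended in PBS. Membrane potential read by flow cytometry as FL1 (JC-1 monomers) versus FL2 (aggregates) dual-parameter plots. Representative of three independent experiments.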

NH32 [19] = experiment: Induction of apoptosis in p53 deficient human NH32 cells assessed as decrease in pro-caspase 3 level at 25 uM after 8 hrs by Western blot analysis; type: functional, cell-based; in short: as §2
WTK1 [20] = experiment: Induction of apoptosis in human WTK1 cells expressing p53 M237I mutant assessed as reduction of Bcl-Xl level at 25 uM after 8 hrs by Western blot analysis; type: functional, cell-based; in short: as §4
TK6 [21] = experiment: Induction of apoptosis in human TK6 cells expressing wild type p53 assessed as increase in PARP cleavage at 25 uM after 8 hrs by Western blot analysis; type: functional, cell-based; in short: as §2
TK6 [22] = experiment: Induction of apoptosis in human TK6 cells expressing wild type p53 assessed as early stage apoptotic cell population at 25 uM after 8 hrs using annexin-V and 7-ADD staining by flow cytometry; type: functional; in short: as §5
[23] = Cell cycle arrest in human WTK1 cells expressing p53 M237I mutant assessed as accumulation at sub-G0/G1 phase at 25 uM after 72 hrs by flow cytometry; type: functional, cell-based; in short: as §3
TK6 [24] = experiment: Induction of apoptosis in human TK6 cells expressing wild type p53 assessed as late stage apoptotic cell population at 25 uM after 8 hrs using annexin-V and 7-ADD staining by flow cytometry; type: functional; in short: as §5
TK6 [25] = experiment: Cytotoxicity against human TK6 cells expressing wild type p53; type: functional, cell-based
[26] = Cell cycle arrest in human TK6 cells expressing wild type p53 assessed as accumulation at sub-G0/G1 phase after 72 hrs by flow cytometry; type: functional, cell-based
In short: (§6)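 Cells exposed 72 h to vehicle or compound (0.1 μM doxorubicin or 25 μM others) and harvested. Washed twice in ice-cold PBS, then resuspended in hypotonic solution (50 μg/ml propidium iodide, 25 μg/ml RNase, 0.1% sodium citrate, 0.1% Triton X-100) and held 1.5 h at 4°C in the dark. Flow cytometry at 10,000 events per histogram; cell death taken as the sub-G0/G1 fraction.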

TK6 [27] = experiment: Induction of apoptosis in human TK6 cells expressing wild type p53 assessed as increase in PARP cleavage at 0.1 uM after 8 hrs by Western blot analysis; type: functional, cell-based
In short: (§7)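 Exposure for 8 h to vehicle, 0.1 μM doxorubicin or 25 μM test agents, followed by protein extraction. Western blots probed for cleaved PARP, caspase-3 and β-actin as loading reference.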

WTK1 [28] = experiment: Induction of apoptosis in human WTK1 cells expressing p53 M237I mutant assessed as increase in PARP cleavage at 0.1 uM after 8 hrs by Western blot analysis; type: functional, cell-based; in short: as §7
NH32 [29] = experiment: Induction of apoptosis in p53 deficient human NH32 cells assessed as increase in PARP cleavage at 0.1 uM after 8 hrs by Western blot analysis; type: functional, cell-based; in short: as §7
NH32 [30] = experiment: Induction of apoptosis in p53 deficient human NH32 cells assessed as increase in cleaved caspase 3 level at 0.1 uM after 8 hrs by Western blot analysis; type: functional, cell-based; in short: as §7
WTK1 [31] = experiment: Induction of p53 phosphorylation at Ser15 in human WTK1 cells expressing p53 M237I mutant at 0.1 uM after 8 hrs by Western blot analysis; type: functional, cell-based
In short: (§8)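 Exposure for 8 h to vehicle, 0.1 μM doxorubicin or 25 μM test agents, followed by protein extraction. Western blots probed for total p53, phospho-p53 (Ser15), p21cip1/Waf1 and β-actin.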

TK6 [32] = experiment: Induction of apoptosis in human TK6 cells expressing wild type p53 assessed as increase in cleaved caspase 3 level at 0.1 uM after 8 hrs by Western blot analysis; type: functional, cell-based; in short: as §7
TK6 [33] = experiment: Induction of p53 phosphorylation at Ser15 in human TK6 cells expressing wild type p53 at 0.1 uM after 8 hrs by Western blot analysis; type: functional, cell-based; in short: as §8
WTK1 [34] = experiment: Induction of apoptosis in human WTK1 cells expressing p53 M237I mutant assessed as decrease in pro-caspase 3 level at 0.1 uM after 8 hrs by Western blot analysis; type: functional, cell-based; in short: as §7
NH32 [35] = experiment: Induction of apoptosis in p53 deficient human NH32 cells assessed as decrease in pro-caspase 3 level at 0.1 uM after 8 hrs by Western blot analysis; type: functional, cell-based; in short: as §7
[36] = Cell cycle arrest in human TK6 cells expressing wild type p53 assessed as accumulation at sub-G0/G1 phase at 0.1 uM after 72 hrs by flow cytometry; type: functional, cell-based; in short: as §6
TK6 [37] = experiment: Induction of apoptosis in human TK6 cells expressing wild type p53 assessed as decrease in pro-caspase 3 level at 0.1 uM after 8 hrs by Western blot analysis; type: functional, cell-based; in short: as §7
WTK1 [38] = experiment: Induction of apoptosis in human WTK1 cells expressing p53 M237I mutant assessed as increase in cleaved caspase 3 level at 0.1 uM after 8 hrs by Western blot analysis; type: functional, cell-based; in short: as §7
TK6 [39] = experiment: Induction of p53 transcriptional activity in human TK6 cells expressing wild type p53 assessed as p21-Cip1/Waf1 expression at 0.1 uM after 8 hrs by Western blot analysis; type: functional, cell-based; in short: as §8
[40] = Cell cycle arrest in human WTK1 cells expressing p53 M237I mutant assessed as accumulation at sub-G0/G1 phase at 0.1 uM after 72 hrs by flow cytometry; type: functional, cell-based; in short: as §6
[41] = Cell cycle arrest in p53 deficient human NH32 cells assessed as accumulation at sub-G0/G1 phase at 0.1 uM after 72 hrs by flow cytometry; type: functional, cell-based; in short: as §6
WTK1 [42] = experiment: Induction of p53 transcriptional activity in human WTK1 cells expressing p53 M237I mutant assessed as p21-Cip1/Waf1 expression at 0.1 uM after 8 hrs by Western blot analysis; type: functional, cell-based; in short: as §8

O=C1C2CCN(CC2)C1(CO)CO
Activity (WTK1 [1]): inactive | Activity (WTK1 [2]): inactive | Activity [3]: Active | Activity (NH32 [4]): inactive | Activity (TK6 [5]): inactive | Activity (TK6 [6]): Active | Activity (TK6 [7]): inactive | Activity (TK6 [8]): 1.3% | Activity [9]: Active | Activity (TK6 [10]): inactive | Activity (NH32 [11]): inactive | Activity (NH32 [12]): inactive | Activity (WTK1 [13]): inactive | Activity (WTK1 [14]): inactive | Activity (TK6 [15]): inactive | Activity (WTK1 [16]): inactive | Activity (TK6 [17]): 66.1% | Activity (TK6 [18]): inactive | Activity (NH32 [19]): inactive | Activity (WTK1 [20]): inactive | Activity (TK6 [21]): inactive | Activity (TK6 [22]): 14.9% | Activity [23]: Active | Activity (TK6 [24]): 17.6%

NCCNC(=O)C(F)F
Activity (TK6 [25]): Not toxic | Activity [26]: inactive

O=C(CCNC(=O)C(F)F)c1ccccc1
Activity (TK6 [25]): Not toxic | Activity [26]: inactive

COc1cccc2c1C(=O)c1c(O)c3c(c(O)c1C2=O)C[C@@](O)(C(=O)CO)C[C@@H]3O[C@H]1C[C@H](N)[C@H](O)[C@H](C)O1
Activity (WTK1 [1]): inactive | Activity (TK6 [27]): Active | Activity (WTK1 [28]): Active | Activity (NH32 [29]): Active | Activity (NH32 [30]): Active | Activity (WTK1 [31]): Active | Activity (TK6 [32]): Active | Activity (TK6 [33]): Active | Activity (WTK1 [34]): Active | Activity (TK6 [5]): inactive | Activity (NH32 [35]): Active | Activity [36]: Active | Activity (TK6 [37]): Active | Activity (WTK1 [38]): Active | Activity (WTK1 [13]): inactive | Activity (TK6 [15]): inactive | Activity (TK6 [39]): Active | Activity [40]: inactive | Activity [41]: inactive | Activity (WTK1 [42]): inactive
